# Assay results: paper PMC8941156 (Heliyon, 2022)
# Experiments:
# [1] = Single dose oral pharmacokinetic study of rubraxanthone in mice; type: in vivo; settings: mouse, plasma, 700 mg/kg
# Method in brief: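 Mice (7–8 weeks, 20 ± 5 g) were given a fresh suspension in virgin coconut oil orally. Under isoflurane, mandibular-vein blood was taken from six mice per time point over 0–24 h into lithium heparin, and plasma was stored at −80 °C. Plasma was extracted by acetonitrile precipitation with α-mangostin internal standard and read by UHPLC-DAD (0.128–5 µg/mL calibration). Non-compartmental analysis used trapezoidal AUC and Ke from log-linear regression of the last four points (3–5.5 h), reported as mean ± SD.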
# [2] = Stability of rubraxanthone in mice plasma; type: in vitro ADME; settings: for freeze–thaw stability, % diff: mice plasma, three freeze–thaw rounds
# Method in brief: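 Blank mouse plasma was spiked at medium and high QC levels, extracted by acetonitrile precipitation with α-mangostin internal standard, and quantified by UHPLC-DAD at 243 nm. For freeze–thaw, four replicate samples per level went through three cycles. Post-preparative and plasma stability came from eight replicates per level. Results are given as % difference.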
compound,measurement,setting,value
"COc1c(O)cc2oc3cc(O)cc(O)c3c(=O)c2c1C/C=C(\C)CCC=C(C)C [rubraxanthone, 1,3,6,trihydroxy-8-geranyl-7-methoxy xanthone]",CL/F,[1],1.12 L/h/kg
same,Tmax,[1],1.5 ± 0.99 h
same,half-life,[1],6.72 ± 1.29 h
same,k el,[1],2.78e-05 s⁻¹
same,"freeze–thaw stability, % diff",[2]; HC sample (3.750 μg/mL),5.9%
same,"freeze–thaw stability, % diff",[2]; MC sample (2.067 μg/mL),0.49%
same,post-preparative and plasma stability,"[2]; plasma kept at ambient temperature for 24 h before or after extraction vs plasma kept at -20 °C, MC and HC samples",stable
